Test results taken from PMC8355823 (Toxicology Reports, 2021).
Read-outs that look alike come from different tables or passages of the source.

What was measured:
[1] = test system: zebrafish; conditions: cited from earlier work
[2] = test system: ES-D3 cells; assay: Cell viability assay; assay type: cell-based, murine; conditions: Mus musculus, 120 h, read-out: Viability (IC50)
Summary of the method: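 ES-D3 cells plated at 500/well in LIF-containing medium and settled 2 h at 37 °C, 5% CO2. Exposed in six replicates to test compound, 0.25% DMSO vehicle, or penicillin G and 5-fluorouracil controls. Medium renewed at the same final concentrations after 3 days, then 2 more days. CellTiter-Blue added for 2 h; fluorescence read at 544/590 nm and expressed as % of DMSO. n = 3 experiments. IC50 taken from an exponential concentration-response fit with 90% BMCL-BMCU.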

[3] = test system: rats; conditions: cited from earlier work
[4] = test system: ES-D3 embryoid bodies; assay: Embryoid body; assay type: cell-based, murine; conditions: Mus musculus, read-out: EB area (EC50); day 7
Summary of the method: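 Differentiation run without LIF. Hanging drops kept 3 days, then EBs moved to exposure medium for 2 days, then placed singly in 24-well plates with exposure medium. On differentiation day 7, each EB was imaged by bright field at 4x and its border traced to give area. Mean area of 24 EBs per condition was used. EC50 taken from an exponential concentration-response fit with 90% BMCL-BMCU.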

[5] = test system: ES-D3 embryoid bodies; assay: Total protein measurements of EBs; assay type: cell-based, murine; conditions: Mus musculus, 168 h, read-out: Protein level (EC50); day 7
Summary of the method: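 Differentiation run without LIF. Hanging drops kept 3 days, then exposure to test compound during EB culture. On differentiation day 7, 24 EBs per condition were pooled, dissociated at 37 °C for 3 min, washed in PBS and permeabilised in 1% Triton X-100 for 5 min. Protein measured by Micro BCA in triplicate. EC50 taken from an exponential concentration-response fit with 90% BMCL-BMCU.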

[6] = test system: rabbits; conditions: cited from earlier work
[7] = test system: ES-D3 embryoid bodies; assay: Gene expression analysis; assay type: cell-based, murine; conditions: after 24 h exposure, day 4
Summary of the method: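 EBs differentiated to day 4 with 24 h exposure to test compound or 0.25% DMSO. 7–8 EB samples from two independent experiments. RNA isolated with a DNase step; quality accepted at 260/280 of 1.9–2.2 and RIN >8.2. TaqMan real-time PCR: 95 °C for 20 s, then 40 cycles of 95 °C 3 s and 60 °C 30 s. Values by ΔΔCt against mean Hprt1/Gusb/Polr2a. One-way ANOVA with Sidak test (p < 0.05) versus control.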

Row | SMILES | Cardiac-related developmental defects ([1]; zebrafish) | IC50 [2] | Degenerated neurons in the cerebellum of the offspring ([3]; exposure of pregnant rats) | Numbers of Purkinje cells in the offspring ([3]; exposure of pregnant rats) | Psychobiological development ([3]; neonatal rats, dams exposed to 1 mg/kg per os) | Acetylcholine esterase (AChE) ([3]; neonatal rats) | Muscarinic receptors ([3]; neonatal rats) | Malformations ([3]; rats, maternally toxic doses of 25 mg/kg per day) | EC50 [4] | EC50 [5] | Fetotoxicity and teratogenicity [6] | Cardiac-related developmental defects ([1]; zebrafish model) | Cardiac effects ([1]; zebrafish) | Fetotoxicity and teratogenicity ([3]; rats) | Myh6 gene expression (late cardiomyocyte differentiation marker) [7]
1 | CCOP(=S)(OCC)Oc1nc(Cl)c(Cl)cc1Cl [Chlorpyrifos] | pericardial oedema | 85.7 µM | increased degenerated neurons | reduced numbers of Purkinje cells | delay in psychobiological development | reductions | dose-dependent decrease | multiple malformations | 139 µM | 92 µM |  |  |  |  | 
2 | CCOC(=O)CC(SP(=S)(OC)OC)C(=O)OCC (stereo not shown) [Malathion, malathion] | bradycardia and a reduced heart rate | 49.4 µM |  |  |  |  |  |  | 72 µM | 80.2 µM | neither fetotoxic nor teratogenic |  |  |  | 
3 | O=P(Oc1ccccc1)(Oc1ccccc1)Oc1ccccc1 [Triphenyl phosphate, triphenyl phosphate] |  | 61.4 µM |  |  |  |  |  |  | 120 µM | 108 µM |  | impaired cardiac looping and function | impairments in cardiac looping and function defects | neither fetotoxic nor teratogenic | not expressed yet
